Experimental data from publication PMC5013402 (BMJ Open Diabetes Research & Care, 2016).
Read-outs that look alike come from different tables or passages of the source. Marks after values point to notes of the source that are not given here.

How the values were obtained:
[1] = type: in vivo, human (patients with type 1 or type 2 diabetes); details: serum, mean (SD), n=19
In short: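 Patients arrived fasting, with the morning prandial dose withheld; basal insulin or oral agents were taken as usual. Each inhaled their current individualized dose (range 15–90 units), then drank a standardized 540 kcal/67.5 g carbohydrate liquid meal. Serum was sampled at −30, 0, 5, 10, 15, 20, 30, 45, 60, 90, 120, 180 and 240 min. The challenge was repeated ≥15 to ≤45 days after symptom resolution, each patient serving as own control. Descriptive statistics.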

[2] = cited from earlier work; for Terminal clearance half-life from the lung: delivered as Technosphere inhaled insulin
[3] = after subcutaneous injection; cited from earlier work

Molecule | Terminal clearance half-life from the lung [2] [h] | Duration of action [3] [h] | Time to maximum concentration [3] [min] | also measured
O=C(O)/C=C/C(=O)NCCCC[C@@H]1NC(=O)[C@H](CCCCNC(=O)/C=C/C(=O)O)NC1=O [FDKP, fumaryl diketopiperazine] | ~1 | – | – | FDKP tmax ([1]; during URTI): 15.8 (26.2)† min; FDKP t½ ([1]; during URTI): 163.2 (35.5)† min; FDKP tmax ([1]; post-URTI): 15.5 (14.8)† min; FDKP t½ ([1]; post-URTI): 174.8 (79.0)† min; Excretion ([2]; after inhalation of Technosphere inhaled insulin): excreted unchanged in the urine
insulin aspart | – | 3 to 5 | 50 to 120 | –
insulin lispro | – | 3 to 5 | 50 to 120 | –
insulin: recombinant human insulin delivered as Technosphere inhaled insulin | ~1 | – | – | –
regular human insulin: regular human insulin given by subcutaneous injection | – | 5 to 8 | 80 to 120 | –
